Measurements taken from ChEMBL document CHEMBL4270565, “Design, synthesis and antimicrobial evaluation of propylene-tethered ciprofloxacin-isatin hybrids” (Eur J Med Chem, 2018).
Converted amounts (≈) assume the structure as drawn.

How the values were obtained:
[1] = test system: Stenotrophomonas maltophilia; assay: Antibacterial activity against Stenotrophomonas maltophilia ATCC 13636 after 18 to 24 hrs by two-fold serial dilution method; format: functional
Summary of the method: (§1)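 Agar two-fold dilution MIC. Compounds were dissolved in 0.1 N NaOH and water, then serially diluted in melted Mueller-Hinton agar, with top concentrations starting at 128. Plates were inoculated at about 10 cfu and incubated at 35 °C for 18–24 h. MIC was taken as the lowest concentration giving 90% inhibition of growth.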

[2] = test system: Pseudomonas aeruginosa; assay: Antibacterial activity against Pseudomonas aeruginosa ATCC 27853 after 18 to 24 hrs by two-fold serial dilution method; format: functional; summary of the method: as §1
[3] = test system: Klebsiella aerogenes; assay: Antibacterial activity against Enterobacter aerogenes ATCC 13048 after 18 to 24 hrs by two-fold serial dilution method; format: functional; summary of the method: as §1
[4] = test system: Staphylococcus epidermidis; assay: Antibacterial activity against methicillin-resistant Staphylococcus epidermidis 13-3 after 18 to 24 hrs by two-fold serial dilution method; format: functional
Summary of the method: (§2)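 Agar two-fold serial dilution in Mueller-Hinton agar. Strains came from the Chinese Center for Disease Control and Prevention. Compounds were dissolved in 0.1 N NaOH and water, then diluted in melted agar to final levels stepping down from 128. Plates were inoculated with bacterial cfu and incubated at 35 C for 18–24 h. MIC is the lowest concentration giving 90% growth inhibition.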

[5] = test system: Enterococcus faecalis; assay: Antibacterial activity against Enterococcus faecalis ATCC 29212 after 18 to 24 hrs by two-fold serial dilution method; format: functional; summary of the method: as §1
[6] = test system: Staphylococcus aureus; assay: Antibacterial activity against methicillin-sensitive Staphylococcus aureus ATCC 29213 after 18 to 24 hrs by two-fold serial dilution method; format: functional; summary of the method: as §2
[7] = test system: Morganella morganii; assay: Antibacterial activity against Morganella morganii ATCC 25830 after 18 to 24 hrs by two-fold serial dilution method; format: functional; summary of the method: as §1
[8] = test system: Klebsiella pneumoniae; assay: Antibacterial activity against extended-spectrum beta-lactamase deficient Klebsiella pneumoniae 15-2 after 18 to 24 hrs by two-fold serial dilution method; format: functional; summary of the method: as §1
[9] = test system: Proteus mirabilis; assay: Antibacterial activity against Proteus mirabilis 13-1 after 18 to 24 hrs by two-fold serial dilution method; format: functional; summary of the method: as §1
[10] = test system: Providencia rettgeri; assay: Antibacterial activity against Providencia rettgeri ATCC 31052 after 18 to 24 hrs by two-fold serial dilution method; format: functional; summary of the method: as §1
[11] = test system: Enterococcus faecium; assay: Antibacterial activity against Enterococcus faecium ATCC 700221 after 18 to 24 hrs by two-fold serial dilution method; format: functional; summary of the method: as §1
[12] = test system: Escherichia coli; assay: Antibacterial activity against extended-spectrum beta-lactamase deficient Escherichia coli ATCC 25922 after 18 to 24 hrs by two-fold serial dilution method; format: functional; summary of the method: as §1
[13] = test system: Klebsiella pneumoniae; assay: Antibacterial activity against extended-spectrum beta-lactamase harboring Klebsiella pneumoniae ATCC 700603 after 18 to 24 hrs by two-fold serial dilution method; format: functional; summary of the method: as §2
[14] = test system: Enterococcus faecalis; assay: Antibacterial activity against Enterococcus faecalis ATCC 51299 after 18 to 24 hrs by two-fold serial dilution method; format: functional; summary of the method: as §1
[15] = test system: Citrobacter freundii; assay: Antibacterial activity against extended-spectrum beta-lactamase harboring Citrobacter freundii ATCC 43864 after 18 to 24 hrs by two-fold serial dilution method; format: functional; summary of the method: as §2
[16] = test system: Mycobacterium tuberculosis; assay: Antimycobacterial activity against Mycobacterium tuberculosis H37Rv after 7 days; format: functional; conditions: 168 h
Summary of the method: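 Rapid direct susceptibility test in 48-well plates. Two-fold dilutions of compound from DMSO stocks were mixed with an equal volume of bacterial suspension. Medium-only wells served as growth controls and water-only wells as no-growth controls. Plates were sealed and held at 37 C in a humid box, and controls were checked at 3 days. MIC (90% growth inhibition) was read visually by high-magnification observation of the cells and re-read at 7 days.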

[17] = test system: Serratia marcescens; assay: Antibacterial activity against Serratia marcescens ATCC 21074 after 18 to 24 hrs by two-fold serial dilution method; format: functional; summary of the method: as §1
[18] = test system: Enterobacter cloacae; assay: Antibacterial activity against Enterobacter cloacae ATCC 43560 after 18 to 24 hrs by two-fold serial dilution method; format: functional
[19] = test system: Acinetobacter calcoaceticus; assay: Antibacterial activity against Acinetobacter calcoaceticus ATCC 19606 after 18 to 24 hrs by two-fold serial dilution method; format: functional; summary of the method: as §1
[20] = test system: Escherichia coli; assay: Antibacterial activity against extended-spectrum beta-lactamase harboring Escherichia coli ATCC 35218 after 18 to 24 hrs by two-fold serial dilution method; format: functional; summary of the method: as §2
[21] = test system: Staphylococcus epidermidis; assay: Antibacterial activity against methicillin-sensitive Staphylococcus epidermidis ATCC 12228 after 18 to 24 hrs by two-fold serial dilution method; format: functional; summary of the method: as §1
[22] = test system: Enterococcus faecium; assay: Antibacterial activity against Enterococcus faecium 13-7 after 18 to 24 hrs by two-fold serial dilution method; format: functional; summary of the method: as §1
[23] = test system: Proteus vulgaris; assay: Antibacterial activity against Proteus vulgaris ATCC 29905 after 18 to 24 hrs by two-fold serial dilution method; format: functional; summary of the method: as §1
[24] = Cytotoxicity against African green monkey Vero cells assessed as reduction in cell viability after 72 hrs by MTT assay; format: cell-based; conditions: chlorocebus sabaeus
Summary of the method: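 VERO cells were kept in MEM with Earle's salts and 10% FBS at 37 °C, 5% CO2. They were seeded in 96-well plates and allowed to recover for 24 h. Cells were then exposed to compounds in DMSO over a series from 1000 down to 4 for 72 h. Viability was read by MTT, and CC50 was calculated by Bliss analysis.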

[25] = test system: Staphylococcus aureus; assay: Antibacterial activity against methicillin-resistant Staphylococcus aureus ATCC 33591 after 18 to 24 hrs by two-fold serial dilution method; format: functional; summary of the method: as §2

Row | SMILES | MIC90 [1] [µg/mL] | MIC90 [2] [µg/mL] | MIC90 [3] [µg/mL] | MIC90 [4] [µg/mL] | MIC90 [5] [µg/mL] | MIC90 [6] [µg/mL] | MIC90 [7] [µg/mL] | MIC90 [8] [µg/mL] | MIC90 [9] [µg/mL] | MIC90 [10] [µg/mL] | MIC90 [11] [µg/mL] | MIC90 [12] [µg/mL] | MIC90 [13] [µg/mL] | MIC90 [14] [µg/mL] | MIC90 [15] [µg/mL] | MIC90 [16] [µg/mL] | MIC90 [17] [µg/mL] | MIC90 [18] [µg/mL] | MIC90 [19] [µg/mL] | MIC90 [20] [µg/mL] | also measured
1 | CO/N=C1\C(=O)N(CCCN2CCN(c3cc4c(cc3F)c(=O)c(C(=O)OCCCN3C(=O)/C(=N/OC)c5ccccc53)cn4C3CC3)CC2)c2ccccc21 | 128 (≈ 168 µM) | 64 (≈ 83.8 µM) | 64 (≈ 83.8 µM) | 128 (≈ 168 µM) | 64 (≈ 83.8 µM) | 128 (≈ 168 µM) | 128 (≈ 168 µM) | 32 (≈ 41.9 µM) | 64 (≈ 83.8 µM) | 64 (≈ 83.8 µM) | 128 (≈ 168 µM) | 4 (≈ 5.24 µM) | 64 (≈ 83.8 µM) | 128 (≈ 168 µM) | 64 (≈ 83.8 µM) | 12.5 (≈ 16.4 µM) | 64 (≈ 83.8 µM) | 32 (≈ 41.9 µM) | 128 (≈ 168 µM) | 4 (≈ 5.24 µM) | MIC90 [21]: 32 µg/mL (≈ 41.9 µM); MIC90 [22]: > 128 µg/mL; MIC90 [23]: 32 µg/mL (≈ 41.9 µM); CC50 at 72 h [24]: 64 µg/mL (≈ 83.8 µM); MIC90 [25]: > 128 µg/mL
2 | O=C1C(=O)N(CCCN2CCN(c3cc4c(cc3F)c(=O)c(C(=O)O)cn4C3CC3)CC2)c2ccccc21 | 0.125 (≈ 0.241 µM) | 1 (≈ 1.93 µM) | ≤ 0.03 | 4 (≈ 7.71 µM) | 1 (≈ 1.93 µM) | 0.25 (≈ 0.482 µM) | ≤ 0.03 | 0.125 (≈ 0.241 µM) | ≤ 0.03 | 0.03 (≈ 0.0579 µM) | 8 (≈ 15.4 µM) | ≤ 0.03 | 1 (≈ 1.93 µM) | 1 (≈ 1.93 µM) | ≤ 0.03 | 0.2 (≈ 0.386 µM) | 0.25 (≈ 0.482 µM) | 0.03 (≈ 0.0579 µM) | 1 (≈ 1.93 µM) | ≤ 0.03 | MIC90 [21]: 0.25 µg/mL (≈ 0.482 µM); MIC90 [22]: 64 µg/mL (≈ 123 µM); MIC90 [23]: ≤ 0.03 µg/mL; CC50 at 72 h [24]: 128 µg/mL (≈ 247 µM); MIC90 [25]: 0.25 µg/mL (≈ 0.482 µM)
